# Bioassay records deposited in PubChem BioAssay by Johns Hopkins Ion Channel Center.
# This is a sample that favours compounds with a hit; in the whole collection about 3.7% have one here.
# Kir21 block: inhibitors of mouse Kir2.1 inward-rectifier potassium channel; Inward rectifier potassium channel 2 (Mus musculus), P35561; HEK293-Kir2.1, FluxOR thallium flux fluorescence; hits give low values; B-score at 10 µM; 0.85% of 310,000 active;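 active = fluorescence ratio B-score at or below minus 3 SD of library scores, with starting-brightness B-score within 2 SD, cut at about -4.2 in these data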;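 also: channel flux triggered by added potassium and thallium sulfate stimulus; B-score of peak minus minimum fluorescence over baseline after thallium stimulus; more negative B-score means stronger Kir2.1 block with less thallium influx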
# hERG protect: hERG rescue from dofetilide block, primary screen, cell-based, CHO-hERG, FluxOR thallium flux, dofetilide IC70; activation (rescue from dofetilide block), less the hit threshold, % at 10 µM; AID 1511, 2009; Voltage-gated inwardly rectifying potassium channel KCNH2 (Homo sapiens), Q12809; dofetilide IC70 present; 0.51% of 310,000 active;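 active = activation above the mean of controls blocked by dofetilide plus 5 SD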;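 also: thallium influx through hERG after potassium depolarization seen as dye fluorescence rise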
# KCNQ1 inh: inhibitors of human KCNQ1 channel, primary screen, cell-based, thallium flux, high-throughput; Potassium voltage-gated channel subfamily KQT member 1 (Homo sapiens), P51787; CHO-K1 KCNQ1, FluxOR thallium flux fluorescence; hits give high values; B-score at 10 µM; 1.3% of 310,000 active; AID 2642, 2010;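 active = compounds whose thallium flux B-score, printed positive for inhibition, exceeds three library SD while starting fluorescence stays within three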;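 also: channel opened by potassium depolarization with thallium stimulus after 20 min compound exposure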
# Target sequence (P51787 whole entry, looked up): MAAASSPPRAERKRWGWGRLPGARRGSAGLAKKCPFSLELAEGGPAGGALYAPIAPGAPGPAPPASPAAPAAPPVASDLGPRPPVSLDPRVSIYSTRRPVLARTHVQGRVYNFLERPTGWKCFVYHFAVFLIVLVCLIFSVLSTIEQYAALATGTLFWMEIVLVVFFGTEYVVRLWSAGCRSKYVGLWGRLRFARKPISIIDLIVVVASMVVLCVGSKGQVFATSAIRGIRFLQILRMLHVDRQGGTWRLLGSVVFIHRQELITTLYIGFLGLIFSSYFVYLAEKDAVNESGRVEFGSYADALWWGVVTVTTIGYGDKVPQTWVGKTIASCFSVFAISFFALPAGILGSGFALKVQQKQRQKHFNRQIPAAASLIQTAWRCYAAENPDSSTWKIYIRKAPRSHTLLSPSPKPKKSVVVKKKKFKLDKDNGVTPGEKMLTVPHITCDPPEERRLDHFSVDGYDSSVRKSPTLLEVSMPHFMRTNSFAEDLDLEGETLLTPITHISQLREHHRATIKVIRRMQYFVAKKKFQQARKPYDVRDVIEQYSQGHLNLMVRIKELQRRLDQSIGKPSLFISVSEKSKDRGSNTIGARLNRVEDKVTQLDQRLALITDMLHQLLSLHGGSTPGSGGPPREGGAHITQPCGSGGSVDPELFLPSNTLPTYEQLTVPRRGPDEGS
# KCNK9 block: KCNK9 potassium channel inhibitors, primary screen, HEK293 cells, thallium flux. Potassium channel subfamily K member 9 (Homo sapiens), Q9NPC2. FluxOR thallium flux fluorescence; hits give low values. B-score at 10 µM. 1.2% of 310,000 active;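 active = ratio B-score over 3 SD below the library mean, with starting fluorescence within 5 SD of its mean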;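 also: negative B-score means less thallium flux so channel inhibition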
# KCNK3 inh: human KCNK3 channel inhibitors, primary screen, CHO cells, FluxOR thallium flux, B-score; Potassium channel subfamily K member 3 (Homo sapiens), O14649; FluxOR fluorescence; hits give low values; 0.84% of 340,000 active; B-score at 10 µM;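 active = B-score under library mean minus 4 SD, starting fluorescence ratio at most library mean plus 5 SD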;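 also: more negative B-score means stronger inhibition of thallium flux through KCNK3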
# KCNQ1 pot: potentiators or activators of KCNQ1 channel, primary screen, cell-based, thallium flux, high-throughput; AID 2648, 2010; Potassium voltage-gated channel subfamily KQT member 1 (Homo sapiens), P51787; 0.35% of 310,000 active; B-score at 10 µM; CHO-K1 KCNQ1, thallium flux FluxOR fluorescence; hits give high values;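 active = fluorescence ratio B-score, a plate-corrected score, at least three library SD, with initial intensity B-score within 5 SD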
#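 Medium – assay buffer, equal DMSO in all wells · Material – CHO-K1 cell line with stable KCNQ1 potassium channel expression · Signal – kinetic FluxOR thallium fluorescence, 10-s 1-Hz baseline, 110-s post-stimulus read · Compound – single concentration per compound, DMSO matched to controls · Schedule – 37 °C overnight plating, 90-min dark dye load, 20-min compound pretreatment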
# An asterisk follows results filed as active; i = inactive; x = not tested or not shown.
SMILES,Kir21 block,hERG protect,KCNQ1 inh,KCNK9 block,KCNK3 inh,KCNQ1 pot
CC1CCCC(n2c(=S)[nH]c3ccccc3c2=O)C1C (centres undefined),1.1,0,i,i,i,41*
CCn1c(SCC(=O)OCc2ccccc2)nnc1-c1ccco1,-5.9*,-7,i,i,i,i
COc1ccc2c(c1OC)C(=O)NC(C)=C(C(=O)OC(C)(C)C)C2O (centres undefined),0.11,-11,i,i,i,i
CC1CCCCN1c1nnc(NC(=O)c2cc(-c3ccc(Br)cc3)on2)s1 (centres undefined),-2,-8,i,i,i,i
COC(=O)c1sc(NC(=S)NNC(=O)c2c(Br)c(C)nn2C)c(C(=O)OC)c1C,0.46,-11,6*,i,i,i
CCc1ccc(C2C(C(=O)O)c3ccccc3C(=O)N2C)cc1 (centres undefined),0,-3,i,i,i,i
COc1ccc(NC(=O)CNC(c2ccccc2)c2ccccc2)cc1,-0.03,-4,i,i,i,i
COc1ccc(NC(=O)CSc2nc3ccccc3c(=O)n2CCCN2CCCCC2)c(OC)c1,-6.1*,-6,i,i,i,i
Clc1ccc(Cn2c(-c3cccnc3Cl)nc3ccccc32)c(Cl)c1,0.78,-17,i,i,i,i
C/C(=N\N1CCN(c2ccccc2)CC1)c1ccc(O)cc1,1.3,-9,i,i,i,i
CN(C)c1ccc(C=c2c3ccccc3n3c2cc(-c2ccc(Cl)cc2)[n+]3C)cc1,x,x,x,x,-12*,x
O=C(O)c1cc(=O)c2cc(Cl)ccc2o1,0,-8,i,i,i,i
O=C(NCC(c1ccco1)N1CCc2ccccc2C1)c1ccc(Cl)cc1 (centres undefined),-0.33,-12,i,i,i,i
CCCN=C1CC(C)(C)CC(=O)/C1=C(/O)CCCN1C(=O)c2ccccc2C1=O,0.04,-21,i,i,i,i
CCOc1ccc(NC(=O)CN(C)C(=O)c2c(-c3c(F)cccc3Cl)noc2C)cc1OCC,-0.06,3,i,i,i,8*
O=c1oc(-c2ccccc2)cc(Cl)c1Cl,-0.84,-24,6*,i,i,i
FC(F)(F)Oc1ccc(NC(=S)Nc2ccc(OC(F)(F)F)cc2)cc1,1.4,-18,10*,i,i,i
Brc1ccc(-c2nn3c(-c4ccco4)nnc3s2)o1,-0.11,-7,i,i,i,i
CCOC(=O)/C(=N\Nc1ccccc1Cl)N1CC(C)OC(C)C1 (centres undefined),-0.36,-17,i,i,i,i
Oc1ccc2ccccc2c1/C=N/Nc1ccccc1,1.2,-5,i,i,i,i
Cc1ccc(-c2nc(Nc3ccc(O)cc3)c3ccccc3n2)cc1,2.1,-7,i,i,i,i
CCOc1ccc(OCC)c(NC(=O)CCCN2C(=O)c3cccnc3C2=O)c1,0.1,7.5*,i,i,i,i
Nc1nc(N)c(N=Nc2ccc(C(=O)O)cc2)c(N)n1,0.05,-7,i,i,i,11*
CC(=O)Oc1c(-c2ccc(Br)o2)oc2ccccc2c1=O,-0.31,40*,i,i,i,113*
Cc1cccc(NC(=O)CSCC(=O)N(CCC(C)C)c2c(N)n(Cc3ccccc3)c(=O)[nH]c2=O)c1,0.57,-10,i,i,i,i
c1ccc2c(c1)CCN(c1nc(CN3CCOCC3)nc3sc4c(c13)CCCC4)C2,-1,-13,6*,i,i,i
O=C(NC(Nc1nc2ccc([N+](=O)[O-])cc2s1)(C(F)(F)F)C(F)(F)F)c1ccccc1Cl,-5*,-33,10*,i,i,i
